Source: ChEMBL document CHEMBL5058577, “EUbOPEN Chemogenomics Library 2 (Multiplex)” (2022)

Test system: Fibroblast
Experiment: Multiplex assay against human fibroblast
Assay type: toxicity, cell-based
Summary of the method: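 Imaging took place on a CQ1 microscope at 37°C and 5% CO2 once compound had been added to live cells stained at seeding with Hoechst33342, BioTracker Green Microtubule Cytoskeleton Dye, MitoTracker Red and Annexin V Alexa Fluor 680. CellPathfinder machine-learning gating classed cells as Hoechst high-intensity objects or normal cells, classed normal cells as having healthy, pyknosed or fragmented nuclei, and classed pyknosed cells as mitotic or apoptotic. Tubulin, mitochondrial-mass and membrane-permeability phenotypes are per cents of the healthy-nucleus cells.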

[1] = 12 h, 1 µM, compound concentration 1 uM, replicate 1
[2] = 12 h, 1 µM, compound concentration 1 uM, replicate 2
[3] = 12 h, 10 µM, compound concentration 10 uM, replicate 1
[4] = 12 h, 10 µM, compound concentration 10 uM, replicate 2
[5] = 24 h, 1 µM, compound concentration 1 uM, replicate 1
[6] = 24 h, 1 µM, compound concentration 1 uM, replicate 2
[7] = 24 h, 10 µM, compound concentration 10 uM, replicate 1
[8] = 24 h, 10 µM, compound concentration 10 uM, replicate 2
[9] = 48 h, 1 µM, compound concentration 1 uM, replicate 1
[10] = 48 h, 1 µM, compound concentration 1 uM, replicate 2
[11] = 48 h, 10 µM, compound concentration 10 uM, replicate 1
[12] = 48 h, 10 µM, compound concentration 10 uM, replicate 2

Cc1noc(-c2ccc(-c3ccc(CC(=O)O)cc3)cc2)c1NC(=O)O[C@H](C)c1ccccc1Cl
Population Apoptotic (%) [1]: 22%
Population Fragmented Nuclei (%) [1]: 14%
Population Healthy Nuclei (%) [1]: 77%
Population Hoechst High Intensity Objects (%) [1]: 0%
Population Membrane Permeable-Phenotype (%) [1]: 0%
Population Mitochondria Different-Phenotype (%) [1]: 1%
Population Mitotic Cells (%) [1]: 77%
Population Normal (%) [1]: 100%
Population Pyknosed Nuclei (%) [1]: 8%
Population Tubulin-Different-Phenotype (%) [1]: 10%
Total Cell Count [1]: 106
Population Apoptotic (%) [2]: 58%
Population Fragmented Nuclei (%) [2]: 21%
Population Healthy Nuclei (%) [2]: 60%
Population Hoechst High Intensity Objects (%) [2]: 5%
Population Membrane Permeable-Phenotype (%) [2]: 5%
Population Mitochondria Different-Phenotype (%) [2]: 2%
Population Mitotic Cells (%) [2]: 41%
Population Normal (%) [2]: 95%
Population Pyknosed Nuclei (%) [2]: 18%
Population Tubulin-Different-Phenotype (%) [2]: 26%
Total Cell Count [2]: 140
Population Apoptotic (%) [3]: 40%
Population Fragmented Nuclei (%) [3]: 20%
Population Healthy Nuclei (%) [3]: 62%
Population Hoechst High Intensity Objects (%) [3]: 1%
Population Membrane Permeable-Phenotype (%) [3]: 1%
Population Mitochondria Different-Phenotype (%) [3]: 6%
Population Mitotic Cells (%) [3]: 60%
Population Normal (%) [3]: 98%
Population Pyknosed Nuclei (%) [3]: 17%
Population Tubulin-Different-Phenotype (%) [3]: 31%
Total Cell Count [3]: 119
Population Apoptotic (%) [4]: 29%
Population Fragmented Nuclei (%) [4]: 17%
Population Healthy Nuclei (%) [4]: 45%
Population Hoechst High Intensity Objects (%) [4]: 6%
Population Membrane Permeable-Phenotype (%) [4]: 2%
Population Mitochondria Different-Phenotype (%) [4]: 10%
Population Mitotic Cells (%) [4]: 70%
Population Normal (%) [4]: 93%
Population Pyknosed Nuclei (%) [4]: 36%
Population Tubulin-Different-Phenotype (%) [4]: 57%
Total Cell Count [4]: 90
Population Apoptotic (%) [5]: 20%
Population Fragmented Nuclei (%) [5]: 16%
Population Healthy Nuclei (%) [5]: 78%
Population Hoechst High Intensity Objects (%) [5]: 0%
Population Membrane Permeable-Phenotype (%) [5]: 0%
Population Mitochondria Different-Phenotype (%) [5]: 1%
Population Mitotic Cells (%) [5]: 80%
Population Normal (%) [5]: 100%
Population Pyknosed Nuclei (%) [5]: 4%
Population Tubulin-Different-Phenotype (%) [5]: 10%
Total Cell Count [5]: 102
Population Apoptotic (%) [6]: 52%
Population Fragmented Nuclei (%) [6]: 30%
Population Healthy Nuclei (%) [6]: 57%
Population Hoechst High Intensity Objects (%) [6]: 2%
Population Membrane Permeable-Phenotype (%) [6]: 1%
Population Mitochondria Different-Phenotype (%) [6]: 7%
Population Mitotic Cells (%) [6]: 47%
Population Normal (%) [6]: 97%
Population Pyknosed Nuclei (%) [6]: 12%
Population Tubulin-Different-Phenotype (%) [6]: 28%
Total Cell Count [6]: 161
Population Apoptotic (%) [7]: 50%
Population Fragmented Nuclei (%) [7]: 20%
Population Healthy Nuclei (%) [7]: 68%
Population Hoechst High Intensity Objects (%) [7]: 1%
Population Membrane Permeable-Phenotype (%) [7]: 0%
Population Mitochondria Different-Phenotype (%) [7]: 7%
Population Mitotic Cells (%) [7]: 50%
Population Normal (%) [7]: 98%
Population Pyknosed Nuclei (%) [7]: 11%
Population Tubulin-Different-Phenotype (%) [7]: 29%
Total Cell Count [7]: 122
Population Apoptotic (%) [8]: 32%
Population Fragmented Nuclei (%) [8]: 26%
Population Healthy Nuclei (%) [8]: 41%
Population Mitochondria Different-Phenotype (%) [8]: 10%
Population Mitotic Cells (%) [8]: 67%
Population Pyknosed Nuclei (%) [8]: 31%
Population Tubulin-Different-Phenotype (%) [8]: 65%
Total Cell Count [8]: 98
Population Apoptotic (%) [9]: 44%
Population Fragmented Nuclei (%) [9]: 18%
Population Healthy Nuclei (%) [9]: 73%
Population Hoechst High Intensity Objects (%) [9]: 1%
Population Membrane Permeable-Phenotype (%) [9]: 1%
Population Mitochondria Different-Phenotype (%) [9]: 1%
Population Mitotic Cells (%) [9]: 55%
Population Normal (%) [9]: 98%
Population Pyknosed Nuclei (%) [9]: 8%
Population Tubulin-Different-Phenotype (%) [9]: 16%
Total Cell Count [9]: 112
Population Apoptotic (%) [10]: 60%
Population Fragmented Nuclei (%) [10]: 35%
Population Healthy Nuclei (%) [10]: 55%
Population Hoechst High Intensity Objects (%) [10]: 2%
Population Membrane Permeable-Phenotype (%) [10]: 5%
Population Mitochondria Different-Phenotype (%) [10]: 3%
Population Mitotic Cells (%) [10]: 40%
Population Normal (%) [10]: 97%
Population Tubulin-Different-Phenotype (%) [10]: 25%
Total Cell Count [10]: 171
Population Apoptotic (%) [11]: 23%
Population Fragmented Nuclei (%) [11]: 30%
Population Healthy Nuclei (%) [11]: 55%
Population Hoechst High Intensity Objects (%) [11]: 4%
Population Membrane Permeable-Phenotype (%) [11]: 2%
Population Mitochondria Different-Phenotype (%) [11]: 4%
Population Mitotic Cells (%) [11]: 76%
Population Normal (%) [11]: 95%
Population Pyknosed Nuclei (%) [11]: 13%
Population Tubulin-Different-Phenotype (%) [11]: 35%
Total Cell Count [11]: 133
Population Apoptotic (%) [12]: 39%
Population Fragmented Nuclei (%) [12]: 40%
Population Healthy Nuclei (%) [12]: 37%
Population Hoechst High Intensity Objects (%) [12]: 2%
Population Membrane Permeable-Phenotype (%) [12]: 0%
Population Mitochondria Different-Phenotype (%) [12]: 10%
Population Mitotic Cells (%) [12]: 60%
Population Normal (%) [12]: 97%
Population Pyknosed Nuclei (%) [12]: 22%
Population Tubulin-Different-Phenotype (%) [12]: 69%
Total Cell Count [12]: 107
